# Peptide text beside a SMILES is read from it. * marks the point of attachment. Nonanoyl = CCCCCCCCC(=O)*; Hexanoyl = CCCCCC(=O)*; Pentanoyl = CCCCC(=O)*
# Assays:
# Mus musculus = test: Compound was tested in vivo for its ability to antagonize apomorphine-induced climbing response in mice upon intraperitoneal administration; assay type: functional; settings: ip
# Procedure, shortened: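 C57BL/6 male mice, 22–25 g, adapted 1 h in wire mesh cages. Compound in saline with 3% Tween 80 given ip 15 min before apomorphine 5.0 mg/kg sc (in saline with 0.1% ascorbic acid). Climbing scored 0–4 every 2 min, 30 readings, from 15 min after apomorphine. Totals are expressed as % of vehicle control. ED50 with 95% confidence limits by log-dose linear regression, 8–16 mice per dose.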
# Rattus norvegicus [1] = test: Compound was tested in vivo for its ability to induce catalepsy in rats upon intraperitoneal administration; assay type: functional; settings: ip
# Procedure, shortened: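 Adult outbred male rats, 200–250 g, dosed ip with compound in saline containing 3% Tween 80. Forepaws placed on a bar 7 cm high (Morpurgo apparatus) at 0.5, 1.0, 1.5 and 2 h. Bar time scored 0–3, tested twice per session at 2-min intervals. Scores are given as percent of the maximal cumulative score (15).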
# Rattus norvegicus [2] = test: Compound was tested in vivo for its ability to antagonize extrapolatory behavior impairment induced by DOPA in rats upon intraperitoneal administration; assay type: functional; settings: ip
# Procedure, shortened: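 Outbred albino male rats, 180–200 g, placed in a water-plunged cylinder (22 °C) and must dive under its edge within 2 min; non-escapers discarded. A day later, Madopar (100 mg/kg L-DOPA + 25 mg/kg benserazide in 3% Tween 80) is given ip 60 min before testing. Compound in saline + 3% Tween 80 is given ip 10 min before Madopar. Successful escapes are recorded. ED50 with 95% confidence limits by linear regression, eight rats per dose.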
# [3] = Acute toxicity on male outbred albino mice upon intraperitoneal administration; settings: mouse, in vivo, ip
# Procedure, shortened: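 Male outbred albino mice (Moscow region), 20–25 g, housed five per cage with free food and water at 21–22 °C, 40–50% humidity, 12/12 h light/dark. Single ip injection at doses up to 500–1000 mg/kg. Surviving animals were counted 2, 24 and 48 h after injection.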
Structure (SMILES),ED50 (Mus musculus) [mg/kg],ED50 (Rattus norvegicus [1]) [mg/kg],ED50 (Rattus norvegicus [2]) [mg/kg],LD50 [3] [mg/kg]
CC(C)(C)OC(=O)N1CCC[C@H]1C(=O)N[C@@H](Cc1ccc(O)cc1)C(N)=O,2.5,,,
NC(=O)[C@H](Cc1ccc(O)cc1)NC(=O)[C@H]1CCCN1,3.6,,,
NC(=O)[C@@H](Cc1ccc(O)cc1)NC(=O)[C@@H]1CCCN1,> 16,,,
CC(C)(C)OC(=O)N1CCC[C@@H]1C(=O)N[C@@H](Cc1ccc(O)cc1)C(N)=O,0.4,,,
NC(=O)[C@H](Cc1ccc(O)cc1)NC(=O)[C@@H]1CCCN1C(=O)Cc1ccccc1,2.2,> 1000,1.5,> 1000
NC(=O)[C@H](Cc1ccc(O)cc1)NC(=O)[C@H]1CCCN1C(=O)Cc1ccccc1,4.9,,,
NC(=O)[C@@H](Cc1ccc(O)cc1)NC(=O)[C@@H]1CCCN1C(=O)Cc1ccccc1,> 8,,,
NC(=O)[C@H](Cc1ccc(O)cc1)NC(=O)[C@@H]1CCCN1,3.4,> 500,1.6,> 500
CCCCCC(=O)N1CCC[C@H]1C(=O)N[C@@H](Cc1ccc(O)cc1)C(N)=O (Hexanoyl-Pro-Tyr-NH2),0.5,> 500,0.4,> 500
CCCCCCCCC(=O)N1CCC[C@H]1C(=O)N[C@@H](Cc1ccc(O)cc1)C(N)=O (Nonanoyl-Pro-Tyr-NH2),0.5,,,
CCCCC(=O)N1CCC[C@H]1C(=O)N[C@@H](Cc1ccc(O)cc1)C(N)=O (Pentanoyl-Pro-Tyr-NH2),3.2,,,
CN1CCN(C2=Nc3cc(Cl)ccc3Nc3ccccc32)CC1 [CLOZAPINE],,> 32,20,
O=C(CCCN1CCC(O)(c2ccc(Cl)cc2)CC1)c1ccc(F)cc1 [HALOPERIDOL],0.1,0.5,0.14,35
CCN1CCC[C@H]1CNC(=O)c1cc(S(N)(=O)=O)ccc1OC [LEVOSULPIRIDE],17.5,> 120,16.5,250
CCN1CCC[C@H]1CNC(=O)c1c(OC)ccc(Br)c1OC [REMOXIPRIDE],1.2,8.7,0.31,302

# Reference: ChEMBL document CHEMBL1131453, “Design of N-acylprolyltyrosine "tripeptoid" analogues of neurotensin as potential atypical antipsychotic agents” (J Med Chem, 1998)
